ChEMBL document CHEMBL2169806, “Design, synthesis, and pharmacological evaluation of N-acylhydrazones and novel conformationally constrained compounds as selective and potent orally active phosphodiesterase-4 inhibitors” (J Med Chem, 2012)

target: 3',5'-cyclic-AMP phosphodiesterase 4C (Homo sapiens, UniProt Q08493); assay: Inhibition of human recombinant PDE4C; conditions: not given
Sequence (Q08493 whole entry): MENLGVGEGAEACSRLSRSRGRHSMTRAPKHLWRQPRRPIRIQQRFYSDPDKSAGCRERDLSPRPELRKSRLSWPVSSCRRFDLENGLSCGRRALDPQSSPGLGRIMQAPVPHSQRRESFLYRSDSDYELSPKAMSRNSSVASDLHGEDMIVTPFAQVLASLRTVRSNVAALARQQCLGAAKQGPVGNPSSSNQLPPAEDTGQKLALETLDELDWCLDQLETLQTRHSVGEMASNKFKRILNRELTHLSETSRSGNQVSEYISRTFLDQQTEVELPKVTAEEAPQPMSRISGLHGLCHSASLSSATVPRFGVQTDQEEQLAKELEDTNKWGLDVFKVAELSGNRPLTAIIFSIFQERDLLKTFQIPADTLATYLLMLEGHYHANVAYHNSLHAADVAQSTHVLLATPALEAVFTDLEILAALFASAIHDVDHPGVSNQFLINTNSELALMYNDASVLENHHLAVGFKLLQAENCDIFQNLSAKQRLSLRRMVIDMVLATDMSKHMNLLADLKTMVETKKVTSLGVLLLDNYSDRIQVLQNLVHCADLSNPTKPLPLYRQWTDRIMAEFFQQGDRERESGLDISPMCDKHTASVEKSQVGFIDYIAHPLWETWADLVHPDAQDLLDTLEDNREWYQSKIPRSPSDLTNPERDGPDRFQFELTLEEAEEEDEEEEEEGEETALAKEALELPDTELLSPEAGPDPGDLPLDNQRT

Point of comparison: `Clc1ncnc2ccccc12`, IC50 3.69 µM. Against it:
- COc1ccc(/C=N/N(C)C(=O)c2ccc(O)cc2)cc1OC — 18-fold lower, 0.206 µM
- COc1ccc(C(=O)N(C)/N=C/c2ccc(OC)c(OC)c2)cc1 — 7.3-fold lower, 0.505 µM

test system: Mus musculus; assay: Proemetic activity in A/J mouse assessed as reversal of xylazine/katamine-induced anesthesia at 30 to 200 umol/kg, sc administered 30 mins prior xylazine/ketamine-administration; format: ADME, organism-based; conditions: in vivo, 0.5 h; call rule not given here

For `COc1ccc(/C=N/N(C)C(=O)c2ccc(O)cc2)cc1OC`, the Activity was “Non-toxic”.
With `COc1ccc(C(=O)N(C)/N=C/c2ccc(OC)c(OC)c2)cc1` the Activity was “Non-toxic”.

test system: Mus musculus; assay: Antiinflammatory activity in A/J mouse lung assessed as inhibition of LPS-induced TNFalpha production at 100 umol/kg, po administered 1 hr prior to LPS-challenge measured after 18 hrs relative to vehicle-treated control; format: functional; conditions: not given

Point of comparison: `COc1ccc(/C=N/N(C)C(=O)c2ccc(O)cc2)cc1OC`, inhibition in vivo at 100 µmol/kg 35%. Against it:
- COc1ccc(/C=N/N(C)C(=O)c2ccc3c(c2)OCO3)cc1OC — higher, 80%
- COc1ccc(C(=O)N(C)/N=C/c2ccc(OC)c(OC)c2)cc1 — higher, 51%

test system: Mus musculus; assay: Antiinflammatory activity in A/J mouse assessed as inhibition of neutrophil accumulation in bronchoalveolar space at 100 umol/kg, po administered 1 hr prior to LPS-challenge measured after 18 hrs relative to vehicle-treated control; format: functional; conditions: Lung

Point of comparison: `COc1ccc(C(=O)N(C)/N=C/c2ccc(OC)c(OC)c2)cc1`, inhibition in vivo at 100 µmol/kg 68%. Against it:
- COc1ccc(/C=N/N(C)C(=O)c2ccc3c(c2)OCO3)cc1OC — lower, 67%
- COc1ccc(/C=N/N(C)C(=O)c2ccc(O)cc2)cc1OC — lower, 60%

test system: Mus musculus; assay: Antiinflammatory activity in A/J mouse assessed as inhibition of leukocyte accumulation in bronchoalveolar space at 100 umol/kg, po administered 1 hr prior to LPS-challenge measured after 18 hrs relative to vehicle-treated control; format: functional; conditions: Lung

Point of comparison: `COc1ccc(C(=O)N(C)/N=C/c2ccc(OC)c(OC)c2)cc1`, inhibition in vivo at 100 µmol/kg 81%. Against it:
- COc1ccc(/C=N/N(C)C(=O)c2ccc3c(c2)OCO3)cc1OC — lower, 62%
- COc1ccc(/C=N/N(C)C(=O)c2ccc(O)cc2)cc1OC — lower, 65%

species on record: Bos taurus; assay: Inhibition of bovine PDE5 using […] as substrate at 10 uM; conditions: not given

Point of comparison: `COc1ccc(/C=N/N(C)C(=O)c2ccc(O)cc2)cc1OC`, inhibition 27.9%. Against it:
- COc1ccc(/C=N/N(C)C(=O)c2ccc3c(c2)OCO3)cc1OC — lower, 5.1%

test system: Mus musculus; assay: Antiinflammatory activity in A/J mouse assessed as inhibition of LPS-induced airway elastance provoked by methacholine at 100 umol/kg, po administered 1 hr prior to LPS-challenge measured after 18 hrs relative to vehicle-treated control; format: functional; conditions: not given

Point of comparison: `COc1ccc(C(=O)N(C)/N=C/c2ccc(OC)c(OC)c2)cc1`, inhibition in vivo at 100 µmol/kg 62%. Against it:
- COc1ccc(/C=N/N(C)C(=O)c2ccc3c(c2)OCO3)cc1OC — higher, 64%
- COc1ccc(/C=N/N(C)C(=O)c2ccc(O)cc2)cc1OC — lower, 61%

species on record: Bos taurus; assay: Inhibition of bovine PDE4 using [3H]cAMP as substrate at 10 uM; conditions: not given
Method in brief: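 Enzyme was PDE4 isolated from the media layer of bovine aorta, run in the two-step activity assay at 1 μM cAMP.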

Point of comparison: `COc1ccc(/C=N/N(C)C(=O)c2ccc(O)cc2)cc1OC`, inhibition 98.4%. Against it:
- COc1ccc(/C=N/N(C)C(=O)c2ccc3c(c2)OCO3)cc1OC — lower, 96.3%
- COc1ccc(C(=O)N(C)/N=C/c2ccc(OC)c(OC)c2)cc1 — lower, 98.3%

test system: Mus musculus; assay: Antiinflammatory activity in A/J mouse lung assessed as inhibition of LPS-induced IL6 production at 100 umol/kg, po administered 1 hr prior to LPS-challenge measured after 18 hrs relative to vehicle-treated control; format: functional; conditions: not given

Point of comparison: `COc1ccc(/C=N/N(C)C(=O)c2ccc(O)cc2)cc1OC`, inhibition in vivo at 100 µmol/kg 6%. Against it:
- COc1ccc(/C=N/N(C)C(=O)c2ccc3c(c2)OCO3)cc1OC — higher, 92%
- COc1ccc(C(=O)N(C)/N=C/c2ccc(OC)c(OC)c2)cc1 — higher, 45%

target: cGMP-dependent 3',5'-cyclic phosphodiesterase (Homo sapiens, UniProt O00408); assay: Inhibition of human PDE2 using [3H]cAMP as substrate at 10 uM; conditions: not given
Sequence (O00408 whole entry): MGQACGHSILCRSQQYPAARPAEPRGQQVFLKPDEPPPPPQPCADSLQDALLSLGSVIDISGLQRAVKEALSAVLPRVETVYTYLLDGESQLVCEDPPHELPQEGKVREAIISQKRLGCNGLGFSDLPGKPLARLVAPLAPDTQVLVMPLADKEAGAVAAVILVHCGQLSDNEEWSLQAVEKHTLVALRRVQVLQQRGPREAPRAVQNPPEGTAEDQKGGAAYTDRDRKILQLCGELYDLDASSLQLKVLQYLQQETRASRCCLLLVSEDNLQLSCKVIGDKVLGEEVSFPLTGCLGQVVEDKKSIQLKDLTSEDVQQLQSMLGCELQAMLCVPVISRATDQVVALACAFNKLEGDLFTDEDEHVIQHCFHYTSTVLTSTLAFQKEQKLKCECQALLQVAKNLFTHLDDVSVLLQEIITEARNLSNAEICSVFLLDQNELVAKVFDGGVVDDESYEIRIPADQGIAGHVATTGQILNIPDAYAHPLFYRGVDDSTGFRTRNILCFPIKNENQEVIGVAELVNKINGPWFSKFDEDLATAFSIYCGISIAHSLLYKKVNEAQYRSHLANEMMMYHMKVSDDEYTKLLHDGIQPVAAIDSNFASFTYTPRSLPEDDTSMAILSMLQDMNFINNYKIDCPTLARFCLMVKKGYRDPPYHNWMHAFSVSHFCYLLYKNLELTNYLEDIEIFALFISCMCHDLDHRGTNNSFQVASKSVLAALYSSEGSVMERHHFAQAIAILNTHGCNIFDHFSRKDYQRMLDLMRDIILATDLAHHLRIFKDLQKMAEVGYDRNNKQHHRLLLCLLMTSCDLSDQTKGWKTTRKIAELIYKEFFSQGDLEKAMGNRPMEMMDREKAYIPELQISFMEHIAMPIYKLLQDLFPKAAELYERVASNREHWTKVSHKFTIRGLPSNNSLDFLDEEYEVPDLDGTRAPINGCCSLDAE

Point of comparison: `COc1ccc(/C=N/N(C)C(=O)c2ccc(O)cc2)cc1OC`, inhibition 39.3%. Against it:
- COc1ccc(/C=N/N(C)C(=O)c2ccc3c(c2)OCO3)cc1OC — lower, 4%
- COc1ccc(C(=O)N(C)/N=C/c2ccc(OC)c(OC)c2)cc1 — lower, 35.5%

test system: not listed separately; assay: Inhibition of bovine PDE4 using [3H]cAMP as substrate; design: species or system Bos taurus; conditions: not given

Point of comparison: `COc1ccc(C(=O)N(C)/N=C/c2ccc(OC)c(OC)c2)cc1`, IC50 0.105 µM. Against it:
- COc1ccc(/C=N/N(C)C(=O)c2ccc3c(c2)OCO3)cc1OC — within 1.5-fold, 0.11 µM
- COc1ccc(/C=N/N(C)C(=O)c2ccc(O)cc2)cc1OC — 2.1-fold lower, 0.05 µM

test system: Mus musculus; assay: Antiinflammatory activity in A/J mouse assessed as inhibition of LPS-induced airway resistance provoked by methacholine at 100 umol/kg, po administered 1 hr prior to LPS-challenge measured after 18 hrs relative to vehicle-treated control; format: functional; conditions: not given

Point of comparison: `COc1ccc(/C=N/N(C)C(=O)c2ccc(O)cc2)cc1OC`, inhibition in vivo at 100 µmol/kg 36%. Against it:
- COc1ccc(/C=N/N(C)C(=O)c2ccc3c(c2)OCO3)cc1OC — higher, 56%
- COc1ccc(C(=O)N(C)/N=C/c2ccc(OC)c(OC)c2)cc1 — higher, 61%

target: 3',5'-cyclic-AMP phosphodiesterase 4B (Homo sapiens, UniProt Q07343); assay: Inhibition of human recombinant PDE4B; conditions: not given
Sequence (Q07343 whole entry): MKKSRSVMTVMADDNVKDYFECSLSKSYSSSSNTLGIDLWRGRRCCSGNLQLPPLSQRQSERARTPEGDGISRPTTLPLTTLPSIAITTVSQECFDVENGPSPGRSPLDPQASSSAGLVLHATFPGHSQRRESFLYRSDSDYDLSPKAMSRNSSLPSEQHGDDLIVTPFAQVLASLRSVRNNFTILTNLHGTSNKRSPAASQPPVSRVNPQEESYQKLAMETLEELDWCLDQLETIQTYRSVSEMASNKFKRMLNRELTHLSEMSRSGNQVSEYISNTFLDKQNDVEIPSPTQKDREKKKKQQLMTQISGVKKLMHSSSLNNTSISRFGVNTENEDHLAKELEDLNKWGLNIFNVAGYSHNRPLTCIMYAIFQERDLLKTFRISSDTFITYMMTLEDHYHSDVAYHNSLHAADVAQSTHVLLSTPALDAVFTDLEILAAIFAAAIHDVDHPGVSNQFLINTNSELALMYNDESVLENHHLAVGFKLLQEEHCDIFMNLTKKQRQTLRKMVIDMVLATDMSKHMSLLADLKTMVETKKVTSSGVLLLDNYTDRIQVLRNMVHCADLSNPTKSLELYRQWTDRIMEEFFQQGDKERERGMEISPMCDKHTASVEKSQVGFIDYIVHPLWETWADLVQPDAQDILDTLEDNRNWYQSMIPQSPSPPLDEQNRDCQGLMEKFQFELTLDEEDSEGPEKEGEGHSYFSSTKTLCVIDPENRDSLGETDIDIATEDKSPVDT

Point of comparison: `Clc1ncnc2ccccc12`, IC50 0.231 µM. Against it:
- COc1ccc(/C=N/N(C)C(=O)c2ccc(O)cc2)cc1OC — 4.9-fold lower, 0.047 µM
- COc1ccc(C(=O)N(C)/N=C/c2ccc(OC)c(OC)c2)cc1 — 4.4-fold lower, 0.053 µM

test system: not listed separately; assay: Inhibition of PDE6 at 10 uM; conditions: not given

Point of comparison: `COc1ccc(C(=O)N(C)/N=C/c2ccc(OC)c(OC)c2)cc1`, inhibition 35.2%. Against it:
- COc1ccc(/C=N/N(C)C(=O)c2ccc3c(c2)OCO3)cc1OC — lower, 0.6%

test system: PBMC; assay: Antiinflammatory activity in human PBMC assessed as inhibition of LPS-induced TNFalpha production after 24 hrs by ELISA; format: functional, cell-based; conditions: not given

Point of comparison: `COc1ccc(/C=N/N(C)C(=O)c2ccc3c(c2)OCO3)cc1OC`, EC50 0.54 µM. Against it:
- COc1ccc(/C=N/N(C)C(=O)c2ccc(O)cc2)cc1OC — within 1.5-fold, 0.52 µM
- COc1ccc(C(=O)N(C)/N=C/c2ccc(OC)c(OC)c2)cc1 — 2.7-fold higher, 1.45 µM

species on record: Bos taurus; assay: Inhibition of bovine PDE3 using [3H]cAMP as substrate at 10 uM; conditions: not given

Work on `COc1ccc(/C=N/N(C)C(=O)c2ccc3c(c2)OCO3)cc1OC` yielded an inhibition of 19.4%.

target: 3',5'-cyclic-AMP phosphodiesterase 4D (Homo sapiens, UniProt Q08499); assay: Inhibition of human recombinant PDE4D; conditions: not given
Sequence (Q08499 whole entry): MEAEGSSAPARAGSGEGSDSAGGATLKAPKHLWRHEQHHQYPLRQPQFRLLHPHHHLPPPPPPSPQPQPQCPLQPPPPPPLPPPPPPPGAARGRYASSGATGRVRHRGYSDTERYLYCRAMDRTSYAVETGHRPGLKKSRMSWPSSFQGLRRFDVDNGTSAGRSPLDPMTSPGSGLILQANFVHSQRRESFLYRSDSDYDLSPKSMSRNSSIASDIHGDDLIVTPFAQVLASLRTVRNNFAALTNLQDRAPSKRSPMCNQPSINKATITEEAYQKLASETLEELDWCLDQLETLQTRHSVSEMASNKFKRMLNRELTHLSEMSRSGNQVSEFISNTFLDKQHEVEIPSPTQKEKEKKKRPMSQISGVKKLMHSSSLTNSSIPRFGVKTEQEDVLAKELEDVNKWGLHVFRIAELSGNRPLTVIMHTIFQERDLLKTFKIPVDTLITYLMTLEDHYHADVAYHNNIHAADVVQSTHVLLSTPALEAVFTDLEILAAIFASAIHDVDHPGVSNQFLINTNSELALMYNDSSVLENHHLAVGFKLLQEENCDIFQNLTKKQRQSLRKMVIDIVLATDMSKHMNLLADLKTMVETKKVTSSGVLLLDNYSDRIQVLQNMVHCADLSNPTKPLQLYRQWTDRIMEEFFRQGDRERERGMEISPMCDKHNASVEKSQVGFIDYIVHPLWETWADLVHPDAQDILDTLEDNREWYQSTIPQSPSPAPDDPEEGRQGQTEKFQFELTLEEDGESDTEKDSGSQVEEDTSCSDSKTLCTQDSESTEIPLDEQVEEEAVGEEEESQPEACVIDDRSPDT

Point of comparison: `COc1ccc(C(=O)N(C)/N=C/c2ccc(OC)c(OC)c2)cc1`, IC50 0.074 µM. Against it:
- COc1ccc(/C=N/N(C)C(=O)c2ccc(O)cc2)cc1OC — 2.4-fold lower, 0.031 µM
- Clc1ncnc2ccccc12 — 8.4-fold higher, 0.622 µM

test system: not listed separately; assay: Inhibition of bovine PDE5 using […] as substrate; design: species or system Bos taurus; conditions: not given

`COc1ccc(C(=O)N(C)/N=C/c2ccc(OC)c(OC)c2)cc1` gave an IC50 of 0.15 µM.

test system: not listed separately; assay: Inhibition of PDE6; conditions: not given

Compound `COc1ccc(/C=N/N(C)C(=O)c2ccc(O)cc2)cc1OC` has an IC50 of 9.1 µM.

species on record: Bos taurus; assay: Inhibition of bovine PDE1 using [3H]cAMP as substrate at 10 uM; conditions: not given

Point of comparison: `COc1ccc(/C=N/N(C)C(=O)c2ccc(O)cc2)cc1OC`, inhibition 28.3%. Against it:
- COc1ccc(/C=N/N(C)C(=O)c2ccc3c(c2)OCO3)cc1OC — lower, 0%
- COc1ccc(C(=O)N(C)/N=C/c2ccc(OC)c(OC)c2)cc1 — lower, 25.1%

target: 3',5'-cyclic-AMP phosphodiesterase 4A (Homo sapiens, UniProt P27815); assay: Inhibition of human recombinant PDE4A; conditions: not given
Sequence (P27815 whole entry): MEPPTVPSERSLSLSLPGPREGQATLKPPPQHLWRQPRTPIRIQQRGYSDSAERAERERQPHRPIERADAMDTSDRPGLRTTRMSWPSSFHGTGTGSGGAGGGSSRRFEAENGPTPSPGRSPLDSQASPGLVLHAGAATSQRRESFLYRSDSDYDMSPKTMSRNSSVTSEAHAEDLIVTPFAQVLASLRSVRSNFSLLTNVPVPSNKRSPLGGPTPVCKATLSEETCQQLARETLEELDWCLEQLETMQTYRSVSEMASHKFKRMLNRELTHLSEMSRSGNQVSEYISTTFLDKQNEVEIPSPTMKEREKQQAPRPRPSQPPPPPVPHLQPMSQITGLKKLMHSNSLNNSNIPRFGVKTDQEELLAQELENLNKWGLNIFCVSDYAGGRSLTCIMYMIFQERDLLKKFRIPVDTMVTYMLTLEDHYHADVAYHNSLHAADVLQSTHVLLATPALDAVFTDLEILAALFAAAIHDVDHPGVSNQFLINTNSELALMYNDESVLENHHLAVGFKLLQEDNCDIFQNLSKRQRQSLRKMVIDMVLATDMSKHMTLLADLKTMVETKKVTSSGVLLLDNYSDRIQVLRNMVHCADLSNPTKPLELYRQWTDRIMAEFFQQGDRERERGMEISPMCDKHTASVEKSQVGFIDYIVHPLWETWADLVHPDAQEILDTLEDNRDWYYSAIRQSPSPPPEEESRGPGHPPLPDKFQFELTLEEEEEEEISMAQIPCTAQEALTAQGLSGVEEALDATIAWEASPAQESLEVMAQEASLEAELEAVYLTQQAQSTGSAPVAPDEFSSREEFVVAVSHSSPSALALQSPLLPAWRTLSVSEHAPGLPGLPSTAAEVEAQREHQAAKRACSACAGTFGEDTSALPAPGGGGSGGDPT

Point of comparison: `COc1ccc(/C=N/N(C)C(=O)c2ccc(O)cc2)cc1OC`, IC50 0.064 µM. Against it:
- Clc1ncnc2ccccc12 — 2.5-fold higher, 0.162 µM
- COc1ccc(C(=O)N(C)/N=C/c2ccc(OC)c(OC)c2)cc1 — 2.5-fold higher, 0.159 µM

test system: not listed separately; assay: Inhibition of bovine PDE3 using [3H]cAMP as substrate; design: species or system Bos taurus; conditions: not given

Point of comparison: `COc1ccc(/C=N/N(C)C(=O)c2ccc(O)cc2)cc1OC`, IC50 11.8 µM. Against it:
- COc1ccc(C(=O)N(C)/N=C/c2ccc(OC)c(OC)c2)cc1 — 1.8-fold lower, 6.7 µM

test system: PBMC; assay: Antiinflammatory activity in human PBMC assessed as inhibition of LPS-induced TNFalpha production at 10 uM after 24 hrs by ELISA relative to control; format: functional; conditions: not given

Point of comparison: `COc1ccc(C(=O)N(C)/N=C/c2ccc(OC)c(OC)c2)cc1`, inhibition at 10 µM 84%. Against it:
- COc1ccc(/C=N/N(C)C(=O)c2ccc3c(c2)OCO3)cc1OC — higher, 90%
- COc1ccc(/C=N/N(C)C(=O)c2ccc(O)cc2)cc1OC — lower, 83%
